The sample as a whole holds a higher share of hits than the screen did.
T cruzi repl = T. cruzi replication inhibition. T. cruzi beta-gal in NIH3T3, luminescence, 90 h. inhibition, % (concentration not given with the values). hit rate 1.4% among 300,000;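 active = mean inhibition across valid replicates above about 55%, limit read from the data; inconclusive = mean below that limit but half or more replicates reach it; inactive = mean below it, under half of replicates reach it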;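 note: signal also drops with host cell toxicity which is not excluded here; higher percent means less beta-gal luminescence so fewer parasites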
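System: Mouse NIH/3T3 fibroblasts infected with β-gal-expressing T. cruzi Tulahuen C4 | Quantity: NIH/3T3 cells, 5,000 per well | Reagent: 5000 reporter trypomastigotes per well | Dosing: Compound pinned at 50 nL/well, DMSO | Schedule: 3 h host attachment, then at least 90 h co-culture | Detection: GalScreen luminescence, 60 min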
CHOP inhibitor = blocks CHOP induction under ER stress; CHO-K1 CHOP-promoter luciferase, tunicamycin-induced, 15-18 h; inhibition, % at 10 µM; hit rate 3.8% among 220,000; AID 2732;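 active = compounds that reduced the stress-induced luciferase reporter signal by more than about 70% of percent inhibition, limit read from the data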
UPR XBP1 act = adaptive UPR (XBP1) activation; CHO-XBP1 luciferase reporter, IRE1-XBP1 UPR activation, luminescence; percent of tunicamycin response, DMSO as zero; activation, % at 20 µM; hit rate 0.33% among 330,000; AID 463104;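 active = versus positive control, 20 µM dose yields 30% or more activation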
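Material: CHO cell line with stable XBP1 luciferase reporter; schedule: 16-18 h cell attachment at 37 °C, then 6 h compound exposure; signal: glow luminescence from Steady-Glo reagent; medium: serum-containing F12 medium, 10% FBS; benchmarks: tunicamycin 10 µg/mL and vehicle-only wells; read-out: percent activation relative to tunicamycin reference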
L major viab = Leishmania major promastigote growth inhibition; Leishmania major promastigotes, resazurin fluorescence viability; inhibition, % at 10 µM; hit rate 9% among 200,000; in the data active = inhibition above about 50%;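 note: promastigotes grown with compound for 44 hours at 28 °C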
Dynein cargo inh = dynein cargo transport inhibition; 3617.4 mouse cells, GR-EGFP nuclear translocation imaging; test concentration mostly 20 µM; stimulated with dexamethasone, 1 µM; active compounds read low; hit rate 0.47% among 220,000; z-score, hits read low;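 active = plate z-score of nuclear minus cytoplasmic receptor signal below a set negative limit, without overly bright fluorescence or cell loss, cut at about -3.5 in these data, passing the limit was not always enough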;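 note: z-score of nuclear minus cytoplasmic ring GR-EGFP intensity difference per well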
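medium = tetracycline-free induction medium containing charcoal-stripped FBS | also added = 1.0 µM final dexamethasone stimulus | schedule = 48 h induction, 1 h compound, 30 min dex at 37 °C | technique = fixed, Hoechst-stained cells imaged at 10x for EGFP | measure = GR-EGFP nuclear translocation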
CHOP UPR activ = activators of apoptotic arm of unfolded protein response (CHOP); CHO-CHOP luciferase reporter, UPR activation, luminescence; percent of tunicamycin response over DMSO baseline; activation, % at 10 µM; hit rate 0.34% among 330,000;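 active = at 10 µM dose, activation of 40% or more, normalized to positive control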
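Test system: CHO-CHOP cells, stable luciferase reporter of PERK-eIF2a-CHOP signalling | Quantity: 500 CHO-CHOP cells per well | Buffer or medium: F12 plus 10% serum | Compound dosing: 10 µM single point, 0.5% DMSO | Schedule: 6 h compound treatment, 37 °C | Signal: Luciferase luminescence | Control set: Tunicamycin high control, DMSO low control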
Numbers stand for hits; – = inactive; ? = inconclusive; · = no result shown.

SMILES	T cruzi repl	CHOP inhibitor	UPR XBP1 act	L major viab	Dynein cargo inh	CHOP UPR activ
O=C(COc1ccc(Cl)cc1)Nc1nnc(-c2ccc3c(c2)CCCC3)o1	–	87.4	–	–	–	–
COc1ccc(S(=O)(=O)Nc2ccc(Cc3ccncc3)cc2)cc1OC	–	·	–	·	·	–
O=C(COc1ncnc2c(Cl)cc(Cl)cc12)NCCC1=CCCCC1	–	–	–	100	–	–
Cc1nnc(SCC(=O)Nc2cc(-c3cc(C)c(C)cc3C)nn2-c2ccccc2)s1	–	–	–	97.1	–	–
O=C(N/N=C\c1cc(Br)cs1)C1COc2ccccc2O1 (stereo unspecified)	–	79.9	–	52.9	–	–
COc1ccc(CN2CCCC(C(=O)Nc3cccc(-n4cnnn4)c3)C2)c(C)c1C (stereo unspecified)	–	·	–	·	·	–
CCc1cccc(OCCCCNCCOC)c1	–	–	–	90	–	–
CCOC(=O)c1cccc2c1-c1ccccc1/C2=N/O	–	82	–	–	–	–
O=C(c1ccc(=O)[nH]n1)N1CCN(S(=O)(=O)c2ccc(C(F)(F)F)cc2)CC1	·	·	–	·	·	–
CN(C)c1cc[n+](CC(=O)c2ccc(OC(F)F)cc2)cc1	–	–	–	·	–	–
COC(=O)c1oc2ccccc2c1NC(=O)CN1CCCC1	–	72.0	–	–	–	–
Cc1ccc(CNc2ccc3c(c2)OCO3)c(C)c1	–	–	·	99.2	–	·
Cc1csc(CN(C)C(=O)CC2C(=O)NCCN2Cc2ccc(Cl)c(F)c2)n1 (stereo unspecified)	–	·	–	·	·	–
Cc1c2c(n3c(nc4ccccc43)c1C#N)N(CCCN(C)C)CC2	63	–	–	–	–	–
Cc1nc(NCCCN2CCOCC2)c2oc3ccccc3c2n1	–	–	–	97	–	–
CCc1nc2ccccc2n1CCc1ccccc1	–	–	–	–	–	–
COc1cc(Cl)c(NS(=O)(=O)c2ccc(-c3ccc(=O)[nH]n3)o2)c(OC)c1	–	·	–	·	·	–
CNC(=O)C1CCCN1S(=O)(=O)c1ccc(OC)cc1 (stereo unspecified)	–	–	–	–	–	–
CCOC(=O)N1CCC(NC(=O)c2cc3cc4cc(OC)ccc4nc3o2)CC1	–	–	–	–	–	–
COc1ccccc1/C=C(/C(=O)OCC(N)=O)c1ccccc1	–	–	–	62.0	–	–
CN(C)CCNc1oc(-c2ccccc2Cl)nc1S(=O)(=O)c1ccccc1	·	·	–	·	·	–
O=C(Cn1c(C(=O)N2CCN(C3CCCCC3)CC2)cc2sccc21)c1ccccc1	76	–	–	81	–	–
O=C(COC(=O)c1ccc(Cl)c([N+](=O)[O-])c1)Nc1ccccc1OC(F)F	–	–	–	58.0	–	–
O=C(COC(=O)Cc1ccc(Cl)cc1Cl)NCCC1=CCCCC1	–	–	–	54	–	–
Oc1cccc(/C=N/Nc2ncnc3c2ncn3Cc2ccccc2)c1	–	–	–	66.5	–	–
SMILES	T cruzi repl	CHOP inhibitor	UPR XBP1 act	L major viab	Dynein cargo inh	CHOP UPR activ
CCN(C(=O)CO/N=C/c1ccc(OC)cc1OC)c1c(N)n(Cc2ccccc2)c(=O)[nH]c1=O	·	·	–	·	·	–
CC1CCC(NC(=O)CCN2C(=O)C3C4C=CC(C4)C3C2=O)CC1 (stereo unspecified)	–	·	–	·	·	–
CC(C)(C)NC(=O)CN(C(=O)CN1C(=O)C(=O)c2ccccc21)C(C)(C)C	–	–	–	–	–	–
Cc1cccc(N2CCN(C(=O)c3ccc(NC4=NC5CS(=O)(=O)CC5S4)cc3)CC2C)c1 (stereo unspecified)	–	·	–	·	·	–
Cc1ccc2c(c1)Sc1ccccc1CC2=O	–	–	–	–	–	–
Cc1ccc(S(=O)(=O)N[C@@H](C)C(=O)OCC(=O)N2c3ccccc3NC(=O)C2(C)C)cc1	·	·	–	·	·	–
Cc1ccc2nc(/C(C#N)=C/c3ccccc3C(=O)O)[nH]c2c1	–	·	–	·	·	–
CC(=O)C1=C(O)C(=O)N(c2cccc(Br)c2)C1c1ccccc1Cl (stereo unspecified)	–	·	–	·	·	–
COc1ccc(CCNC(=S)Nc2ccc(OC)cc2)cc1	–	–	–	–	–	–
c1ccc(-c2nnc(-c3ccccn3)c(-c3ccccn3)n2)nc1	–	–	–	·	–	–
CN(C)CCN(C(=O)c1ccc(S(=O)(=O)N(C)c2ccccc2)cc1)c1nc2ccc(Cl)cc2s1	62.7	·	–	·	·	–
Oc1ccccc1CN1CCCC(N2CCN(c3cccc(C(F)(F)F)c3)CC2)C1 (stereo unspecified)	–	·	–	·	·	–
CCOC(=O)N1CCN(CCC(=O)c2ccc(Cl)cc2)CC1	–	–	–	94	-5.4	–
CCC(C)(C)NC(=O)C(OC(=O)c1cc2sccc2n1C)c1ccc(OC)cc1 (stereo unspecified)	–	79	–	–	–	–
CN1CCN(CC(C)(C)NS(=O)(=O)c2ccccc2)CC1	·	·	–	·	·	–
O=C1/C(=C/Nc2ccc3c(c2)OCO3)CCc2ccccc21	–	76.7	–	–	–	–
CCOC(=O)Cn1c(S(=O)(=O)Cc2ccccc2Cl)nc(-c2ccccc2)c1-c1ccccc1	–	70.1	–	–	–	–
O=C(Nc1ccccc1F)c1oc2ccccc2c1NC(=O)C1CC1	–	·	–	·	·	–
O=C(Cn1c(C(=O)N2CCc3ccccc3C2)cc2sccc21)c1ccccc1	–	–	–	61	–	–
CCCC(=O)c1ccc(N2CCN(C(=O)c3ccccc3)CC2)c(F)c1	·	–	–	–	–	–
Cn1c(N)c(C(=O)COC(=O)COc2ccccc2Cl)c(=O)n(C)c1=O	·	·	–	·	·	–
Cc1ccc(C(=O)C[n+]2cc(-c3ccc(C)cc3)n3c2CCCCC3)cc1	69	–	–	100	–	–
CCC(C)(C)n1nnnc1C(c1ccccc1)N1CCN(C2CCCC2)CC1 (stereo unspecified)	–	–	–	–	–	–
CCN(CC)CCN(C(=O)CCOc1ccccc1)c1nc2c(F)cc(F)cc2s1	56	–	–	–	–	–
CCN(CC)C(=O)CN(c1cc2c(cc1OC)oc1ccccc12)S(=O)(=O)c1ccc(C)cc1	–	–	–	69	–	–
C[C@@H]1C(=O)N(c2ccccc2)[C@@H]1c1ccncc1	·	·	–	·	·	–
O=S(=O)(Nc1ccc(S(=O)(=O)N2CCCC2)cc1)c1ccccc1Br	·	·	–	·	·	–
